{"source": "ChEMBL document CHEMBL6153131", "about": "“Rational Design and Optimization of a Potent IDO1 Proteolysis Targeting Chimera (PROTAC)” (J Med Chem, 2025)", "key": {"[1]": {"target": "T1, Protein cereblon/Indoleamine 2,3-dioxygenase 1 (Homo sapiens, UniProt P14902+Q96SW2)", "test": "PROTAC activity at CRBN/IDO1 in human PC-3 cells assessed as induction of IDO1 degradation pretreated with IFN-gamma for 24 hrs followed by compound addition and measured after 24 hrs by Western blotting analysis", "format": "cell-based", "conditions": "dose 50-100 nM", "how_it_was_run": "(§1)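 Cells had IDO1 induced with IFNγ, then were treated at the indicated concentrations for 24 h. Lines: PDX-6 and PDX-38 adult GBM PDX cells, U87 overexpressing GFP-fused IDO1, PC-3, KNS42, MDA-MB-231, SW-1990 and SKOV-3. Lysates probed for IDO1 and GAPDH by Western blot; representative of 3 separate replicates.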"}, "[2]": {"target": "T1, Protein cereblon/Indoleamine 2,3-dioxygenase 1", "test": "PROTAC activity at CRBN/IDO1 in human GBM43 cell assessed as induction of IDO1 degradation at 0.1 uM pretreated with IFN-gamma for 24 hrs followed by compound addition and measured after 24 hrs by Western blotting analysis (reference value: 100%)", "format": "cell-based", "how_it_was_run": "(§2)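 GBM43 patient-derived cells given an extended dose range of PROTAC for 24 h. Protein analysed by Western blot for IDO1, and IFNγ-induced IDO1 normalised to untreated samples. n = 3 independent experiments; data as mean ± SEM.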"}, "[3]": {"target": "T1, Protein cereblon/Indoleamine 2,3-dioxygenase 1", "test": "PROTAC activity at CRBN/IDO1 in human U87 cells assessed as induction of IDO1 degradation by measuring remaining activity at 0.01 uM pretreated with IFN-gamma for 24 hrs followed by compound addition and measured after 24 hrs by Western blotting analysis (reference value: 100%)", "format": "cell-based", "how_it_was_run": "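U87 cells given an extended dose range of PROTAC for 24 h, then Western blot for IDO1. IFNγ-induced IDO1 levels normalised to untreated samples. n = 3 independent experiments; mean ± SEM.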"}, "[4]": {"system": "Kelly", "test": "Downregulation of CDK8 protein level in human Kelly cells at 1 uM incubated for 24 hrs by proteomics analysis", "format": "functional, cell-based"}, "[5]": {"target": "T1, Protein cereblon/Indoleamine 2,3-dioxygenase 1", "test": "PROTAC activity at CRBN/IDO1 in human U87 cells assessed as induction of IDO1 degradation by measuring remaining activity at 100 nM pretreated with IFN-gamma for 24 hrs followed by compound addition and measured after 24 hrs by Western blotting analysis (reference value: 100%)", "format": "cell-based"}, "[6]": {"target": "T1, Protein cereblon/Indoleamine 2,3-dioxygenase 1", "test": "PROTAC activity at CRBN/IDO1 in human SW1990 cells assessed as induction of IDO1 degradation pretreated with IFN-gamma for 24 hrs followed by compound addition and measured after 24 hrs by Western blotting analysis", "format": "cell-based", "conditions": "dose 50-100 nM", "how_it_was_run": "as §1"}, "[7]": {"target": "Indoleamine 2,3-dioxygenase 1 (Homo sapiens) (UniProt P14902)", "sequence (P14902 whole entry, looked up)": "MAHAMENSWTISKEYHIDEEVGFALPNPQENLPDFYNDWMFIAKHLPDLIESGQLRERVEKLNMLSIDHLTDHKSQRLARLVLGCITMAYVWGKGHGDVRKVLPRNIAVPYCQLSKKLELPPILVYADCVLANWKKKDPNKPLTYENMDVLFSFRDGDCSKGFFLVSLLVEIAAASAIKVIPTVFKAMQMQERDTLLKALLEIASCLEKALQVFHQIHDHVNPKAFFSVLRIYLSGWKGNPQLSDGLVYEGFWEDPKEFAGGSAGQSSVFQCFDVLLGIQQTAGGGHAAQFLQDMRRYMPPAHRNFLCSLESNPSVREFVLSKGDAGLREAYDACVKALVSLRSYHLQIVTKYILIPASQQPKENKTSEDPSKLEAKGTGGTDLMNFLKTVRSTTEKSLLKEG", "test": "Binding affinity to 6His-tagged recombinant IDO1 (unknown origin) assessed as binary complex formation by measuring half life by Biolayer Interferometry assay"}, "[8]": {"target": "T1, Protein cereblon/Indoleamine 2,3-dioxygenase 1", "test": "PROTAC activity at CRBN/IDO1 in human U87 cells assessed as induction of IDO1 degradation by measuring remaining activity at 50 nM pretreated with IFN-gamma for 24 hrs followed by compound addition and measured after 24 hrs by Western blotting analysis (reference value: 100%)", "format": "cell-based"}, "[9]": {"target": "T1, Protein cereblon/Indoleamine 2,3-dioxygenase 1", "test": "PROTAC activity at CRBN/IDO1 in human U87 cells assessed as induction of IDO1 degradation by measuring remaining activity at 25 nM pretreated with IFN-gamma for 24 hrs followed by compound addition and measured after 24 hrs by Western blotting analysis (reference value: 100%)", "format": "cell-based"}, "[10]": {"test": "Cmax in female C57BL/6J mouse brain at 50 mg/kg, ip by LC-MS/MS analysis", "format": "ADME, organism-based"}, "[11]": {"system": "SK-OV-3", "test": "Inhibition of kynurenine production in human SK-OV-3 cells pretreated with IFN-gamma for 24 hrs followed by compound addition and measured after 24 hrs by Ehrlich's reagent based analysis", "format": "functional, cell-based", "conditions": "dose 50-100 nM"}, "[12]": {"system": "Kelly", "test": "Downregulation of SALL4 protein level in human Kelly cells at 1 uM incubated for 24 hrs by proteomics analysis", "format": "functional, cell-based"}, "[13]": {"system": "SW1990", "test": "Inhibition of kynurenine production in human SW1990 cells pretreated with IFN-gamma for 24 hrs followed by compound addition and measured after 24 hrs by Ehrlich's reagent based analysis", "format": "functional, cell-based", "conditions": "dose 50-100 nM"}, "[14]": {"target": "T1, Protein cereblon/Indoleamine 2,3-dioxygenase 1", "test": "PROTAC activity at CRBN/IDO1 in human U87 cells assessed as induction of IDO1 degradation by measuring remaining activity at 100 nM pretreated with IFN-gamma for 24 hrs followed by compound addition and measured after 2 hrs by Western blotting analysis (reference value: 100%)", "format": "cell-based", "how_it_was_run": "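U87 cells under single continuous PROTAC treatment (50 and 100 nM), sampled at multiple time points up to 72 h. IDO1 assessed by Western blot.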"}, "[15]": {"target": "T1, Protein cereblon/Indoleamine 2,3-dioxygenase 1", "test": "PROTAC activity at CRBN/IDO1 in human U87 cells assessed as induction of IDO1 degradation at 50 to 100 nM pretreated with compound for 24 hrs followed by compound washout and measured upto 48 hrs by Western blotting analysis", "format": "cell-based", "conditions": "dose 50-100 nM", "how_it_was_run": "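U87 cells given a 24 h PROTAC pulse, then cultured without compound for up to 48 h after washout. IDO1 assessed by Western blot.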"}, "[16]": {"target": "T1, Protein cereblon/Indoleamine 2,3-dioxygenase 1", "test": "PROTAC activity at CRBN/IDO1 in human GBM43 cell assessed as induction of IDO1 degradation at 1 uM pretreated with IFN-gamma for 24 hrs followed by compound addition and measured after 24 hrs by Western blotting analysis (reference value: 100%)", "format": "cell-based", "how_it_was_run": "as §2"}, "[17]": {"target": "T1, Protein cereblon/Indoleamine 2,3-dioxygenase 1", "test": "PROTAC activity at CRBN/IDO1 in human U87 cells assessed as induction of IDO1 degradation at 100 nM at 1 uM pretreated with IFN-gamma for 24 hrs followed by compound addition and measured after 24 hrs in presence of pomalidomide by Western blotting analysis", "format": "cell-based"}, "[18]": {"target": "T1, Protein cereblon/Indoleamine 2,3-dioxygenase 1", "test": "PROTAC activity at CRBN/IDO1 in human PDX-6 cells assessed as induction of IDO1 degradation pretreated with IFN-gamma for 24 hrs followed by compound addition and measured after 24 hrs by Western blotting analysis", "format": "cell-based", "conditions": "dose 50-100 nM", "how_it_was_run": "as §1"}, "[19]": {"target": "T1, Protein cereblon/Indoleamine 2,3-dioxygenase 1", "test": "PROTAC activity at CRBN/IDO1 in human GBM43 cell assessed as induction of IDO1 degradation pretreated with IFN-gamma for 24 hrs followed by compound addition and measured after 24 hrs by Western blot analysis", "format": "cell-based", "how_it_was_run": "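GBM43 cells treated for 24 h across an extended dose range. IDO1 Western blot, IFN-γ-induced IDO1 normalized to untreated; DC50 from n = 3 independent experiments.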"}, "[20]": {"system": "U-87MG ATCC", "test": "Inhibition of kynurenine production in human U87 cells […] and measured after 24 hrs by Ehrlich's reagent based analysis", "format": "functional, cell-based", "conditions": "dose 0.001-10 µM", "how_it_was_run": "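U87 cells plated, then 24 h later given compound with 50 ng/mL IFN-γ for a total of 24 h. Supernatant kynurenine measured with Ehrlich's reagent; cells without IFN-γ as control; mean ± SEM, Tukey's test.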"}, "[21]": {"target": "T1, Protein cereblon/Indoleamine 2,3-dioxygenase 1", "test": "PROTAC activity at CRBN/IDO1 in human GBM43 cell assessed as induction of IDO1 degradation at 3 uM pretreated with IFN-gamma for 24 hrs followed by compound addition and measured after 24 hrs by Western blotting analysis (reference value: 100%)", "format": "cell-based", "how_it_was_run": "as §2"}, "[22]": {"system": "PDX-6", "test": "Inhibition of kynurenine production in human PDX-6 cells pretreated with IFN-gamma for 24 hrs followed by compound addition and measured after 24 hrs by Ehrlich's reagent based analysis", "format": "functional, cell-based", "conditions": "dose 50-100 nM"}, "[23]": {"test": "Half life in female C57BL/6J mouse brain at 50 mg/kg, ip by LC-MS/MS analysis", "format": "ADME, organism-based"}}, "note": "Activity calls are given as the source filed them. The calls are words filed in the database; no cut-off is given here."}
{"smiles": "C[C@@H](C(=O)Nc1cccc(OC2CCN(C(=O)CN3CCC(N4CCN(c5ccc6c(c5)C(=O)N(C5CCC(=O)NC5=O)C6=O)CC4)CC3)CC2)c1)[C@H]1CC[C@@H](c2ccnc3ccc(F)cc32)CC1", "note": "(stereo partly drawn)", "values": [{"measurement": "Activity", "setting": "[1]", "value": "Dose-dependent-effect"}, {"measurement": "Activity", "setting": "[2]", "value": 13, "unit": "%"}, {"measurement": "Activity", "setting": "[3]", "value": 48, "unit": "%"}, {"measurement": "Activity", "setting": "[4]", "value": "Active"}, {"measurement": "Activity", "setting": "[5]", "value": 24, "unit": "%"}, {"measurement": "Activity", "setting": "[6]", "value": "Dose-dependent-effect"}, {"measurement": "T1/2", "setting": "[7]", "value": 38.6, "unit": "s"}, {"measurement": "Activity", "setting": "[8]", "value": 28, "unit": "%"}, {"measurement": "Activity", "setting": "[9]", "value": 35, "unit": "%"}, {"measurement": "Cmax", "setting": "[10]", "value": 100, "unit": "nM"}, {"measurement": "inhibition", "setting": "[11]", "value": "Dose-dependent-effect"}, {"measurement": "Activity", "setting": "[12]", "value": "Active"}, {"measurement": "inhibition", "setting": "[13]", "value": "Dose-dependent-effect"}, {"measurement": "Activity", "setting": "[14]", "value": 86, "unit": "%"}, {"measurement": "Activity", "setting": "[15]", "value": "Active"}, {"measurement": "Activity", "setting": "[16]", "value": 47, "unit": "%"}, {"measurement": "Activity", "setting": "[17]", "value": "inactive"}, {"measurement": "Activity", "setting": "[18]", "value": "Dose-dependent-effect"}, {"measurement": "DC50", "setting": "[19]", "value": 11.8, "unit": "nM"}, {"measurement": "inhibition", "setting": "[20]", "value": "Dose-dependent-effect"}, {"measurement": "Activity", "setting": "[21]", "value": 77, "unit": "%"}, {"measurement": "inhibition", "setting": "[22]", "value": "Dose-dependent-effect"}, {"measurement": "half-life", "setting": "[23]", "value": 11.8, "unit": "h"}]}
